Data published in ChEMBL document CHEMBL1159047, “Synthesis and biological evaluation of antitumour-active betulin derivatives” (Bioorg Med Chem, 2010).
pIC50: −log10 of the molar value. The source made the active and inactive calls. The rule behind the calls is not given here.

How the values were obtained:
[1] = test system: MCF7; test: Cytotoxicity against human MCF7 cells after 96 hrs by SRB assay; format: functional, cell-based; conditions: MCF7, 96 h
Outline: (§1)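 Monolayer cells grown in RPMI 1640 with 10% heat-inactivated FBS and penicillin/streptomycin at 37 °C, 5% CO2. Cells were seeded and, after 24 h, exposed to serial dilutions (0–30 µM; DMSO or DMF ≤0.5% final) for 96 h. They were then fixed with 10% TCA at 4 °C, stained with 0.4% SRB and dissolved in 10 mM Tris, with absorbance read at 570 nm. IC50 comes from semi-log dose–response curves of survival versus untreated controls, from ≥3 independent experiments.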

[2] = Cytotoxicity against human Liposarcoma cells after 96 hrs by SRB assay; format: functional, cell-based; outline: as §1
[3] = test system: A549; test: Cytotoxicity against human A549 cells after 96 hrs by SRB assay; format: functional, cell-based; conditions: A549, 96 h; outline: as §1
[4] = test system: HCT-8; test: Cytotoxicity against human HCT8 cells after 96 hrs by SRB assay; format: functional, cell-based; conditions: HCT-8, 96 h; outline: as §1
[5] = Cytotoxicity against human A253 cells after 96 hrs by SRB assay; format: functional, cell-based; conditions: A253, 96 h; outline: as §1
[6] = test system: A2780; test: Cytotoxicity against human A2780 cells after 96 hrs by SRB assay; format: functional, cell-based; conditions: A2780, 96 h; outline: as §1
[7] = test system: FaDu; test: Cytotoxicity against human FADU cells after 96 hrs by SRB assay; format: functional, cell-based; outline: as §1
[8] = test system: HT-29; test: Cytotoxicity against human HT-29 cells after 96 hrs by SRB assay; format: functional, cell-based; conditions: HT-29, 96 h; outline: as §1
[9] = test system: 8505C; test: Cytotoxicity against human 8505C cells after 96 hrs by SRB assay; format: functional, cell-based; outline: as §1
[10] = test system: HCT-116; test: Cytotoxicity against human HCT116 cells after 96 hrs by SRB assay; format: functional, cell-based; conditions: HCT-116, 96 h; outline: as §1
[11] = test system: DLD-1; test: Cytotoxicity against human DLD1 cells after 96 hrs by SRB assay; format: functional, cell-based; conditions: DLD-1, 96 h; outline: as §1
[12] = test system: SW480; test: Cytotoxicity against human SW480 cells after 96 hrs by SRB assay; format: functional, cell-based; conditions: SW480, 96 h; outline: as §1
[13] = test system: A-431; test: Cytotoxicity against human A431 cells after 96 hrs by SRB assay; format: functional, cell-based; conditions: A-431, 96 h; outline: as §1
[14] = test system: SW-1736; test: Cytotoxicity against human SW1736 cells after 96 hrs by SRB assay; format: functional, cell-based; conditions: SW-1736, 96 h; outline: as §1
[15] = Cytotoxicity against human 518A2 cells after 96 hrs by SRB assay; format: functional, cell-based; conditions: 518A2, 96 h; outline: as §1
[16] = test system: HT-29; test: Growth inhibition of human HT-29 cells at 30 uM after 96 hrs by SRB assay; format: functional, cell-based
Outline: (§2)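 Same SRB set-up: RPMI 1640 with 10% FBS at 37 °C, 5% CO2, and a 96 h exposure starting 24 h after seeding (DMSO or DMF ≤0.5% final). Percent viable cells relative to untreated controls is read at 30 µM, the top concentration of the 0–30 µM dilution series. Cells were fixed with TCA, stained with SRB and read at 570 nm; ≥3 independent experiments.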

[17] = test system: 8505C; test: Growth inhibition of human 8505C cells at 30 uM after 96 hrs by SRB assay; format: functional, cell-based; outline: as §2
[18] = test system: DLD-1; test: Growth inhibition of human DLD1 cells at 30 uM after 96 hrs by SRB assay; format: functional, cell-based; outline: as §2
[19] = species: Homo sapiens; test: Growth inhibition of human Liposarcoma cells at 30 uM after 96 hrs by SRB assay; format: functional; outline: as §2
[20] = test system: 518A2; test: Growth inhibition of human 518A2 cells at 30 uM after 96 hrs by SRB assay; format: functional, cell-based; outline: as §2

Row | Structure (SMILES) | pIC50 [1] | pIC50 [2] | pIC50 [3] | pIC50 [4] | pIC50 [5] | pIC50 [6] | pIC50 [7] | pIC50 [8] | pIC50 [9] | pIC50 [10] | pIC50 [11] | pIC50 [12] | pIC50 [13] | pIC50 [14] | pIC50 [15] | growth inhibition (GI) [16] | growth inhibition (GI) [17] | growth inhibition (GI) [18] | growth inhibition (GI) [19] | growth inhibition (GI) [20]
1 | C=C(C)[C@@H]1CC[C@]2([C@H](O)CC(=O)CC(=O)OCC)CC[C@]3(C)[C@H](CC[C@@H]4[C@@]5(C)CC[C@H](OC(C)=O)C(C)(C)[C@@H]5CC[C@]43C)[C@@H]12 | 4.86 | 5.05 | 4.77 | 4.95 | 5.00 | 5.04 | 4.98 | 4.73 | 5.02 | 4.89 | 5.03 | 4.89 | 4.79 | 4.97 | 4.94 |  |  |  |  | 
2 | C=C(C)[C@@H]1CC[C@]2([C@H](O)[C@H]3CCOC3=O)CC[C@]3(C)[C@H](CC[C@@H]4[C@@]5(C)CC[C@H](OC(C)=O)C(C)(C)[C@@H]5CC[C@]43C)[C@@H]12 | 4.93 | 4.76 | 4.68 | 5.08 | 4.77 | 4.91 | 4.76 |  | 4.65 | 4.97 | 4.76 | 4.79 | 4.93 | 4.73 | 4.75 | inactive |  |  |  | 
3 | C=C(C)[C@@H]1CC[C@]2([C@H](O)CC(=O)CC(=O)OCC)CC[C@]3(C)[C@H](CC[C@@H]4[C@@]5(C)CC[C@H](OC)C(C)(C)[C@@H]5CC[C@]43C)[C@@H]12 | 4.68 | 4.75 | 4.84 | 4.90 | 4.77 | 4.92 | 4.79 | 4.77 | 4.75 | 4.84 | 4.85 | 4.82 | 4.68 | 4.86 | 4.71 |  |  |  |  | 
4 | C=C(C)[C@@H]1CC[C@]2(C(=O)O)CC[C@]3(C)[C@H](CC[C@@H]4[C@@]5(C)CC[C@H](O)C(C)(C)[C@@H]5CC[C@]43C)[C@@H]12 [BETULINIC ACID] |  | 5.01 |  |  |  |  |  |  |  |  |  |  |  |  |  |  |  |  |  | 
5 | C=C(C)[C@@H]1CC[C@]2([C@@H]3O[C@H]3C(=O)N(CC)CC)CC[C@]3(C)[C@H](CC[C@@H]4[C@@]5(C)CC[C@H](OC(C)=O)C(C)(C)[C@@H]5CC[C@]43C)[C@@H]12 | 5.34 | 5.11 | 5.25 | 5.57 | 5.46 | 5.33 | 5.23 | 5.02 | 5.08 | 5.64 | 5.10 | 5.22 | 5.37 | 5.57 | 5.15 |  |  |  |  | 
6 | CCOC(=O)C[C@H]1O[C@@H]2[C@@H]3[C@H]4CC[C@@H]5[C@@]6(C)CC[C@H](OC(C)=O)C(C)(C)[C@@H]6CC[C@@]5(C)[C@]4(C)CC[C@@]31CCC2(C)C | 4.57 |  | 4.66 | 4.92 | 4.60 | 4.92 | 4.61 | 4.78 |  | 5.03 |  | 4.76 | 4.65 | 4.59 |  |  | inactive | inactive | inactive | inactive
7 | C=C(C)[C@@H]1CC[C@]2(C(=O)[C@H]3CCOC3=O)CC[C@]3(C)[C@H](CC[C@@H]4[C@@]5(C)CC[C@H](OC(C)=O)C(C)(C)[C@@H]5CC[C@]43C)[C@@H]12 (mixture of isomers) | 5.11 | 5.00 | 5.26 | 5.11 | 5.15 | 5.19 | 5.24 | 4.83 | 5.04 | 5.21 | 5.02 | 5.02 | 5.14 | 5.21 | 5.02 |  |  |  |  | 
8 | C=C(C)[C@@H]1CC[C@]2(C(=O)CC(=O)OCC)CC[C@]3(C)[C@H](CC[C@@H]4[C@@]5(C)CC[C@H](OC)C(C)(C)[C@@H]5CC[C@]43C)[C@@H]12 | 5.33 | 5.19 | 5.28 | 5.39 | 5.13 | 5.37 | 5.19 | 5.39 | 5.10 | 5.44 | 5.10 | 5.23 | 5.41 | 5.14 | 5.20 |  |  |  |  | 
9 | CCOC(=O)CC(=O)C[C@H]1O[C@@H]2[C@@H]3[C@H]4CC[C@@H]5[C@@]6(C)CC[C@H](OC(C)=O)C(C)(C)[C@@H]6CC[C@@]5(C)[C@]4(C)CC[C@@]31CCC2(C)C | 5.04 | 4.98 | 5.28 | 5.21 | 4.96 | 5.33 | 5.15 | 4.88 | 5.05 | 5.15 | 5.14 | 5.24 | 5.01 | 4.95 | 4.98 |  |  |  |  | 
10 | C=C(C)[C@@H]1CC[C@]2([C@H](O)[C@H]3C=CC(=O)O3)CC[C@]3(C)[C@H](CC[C@@H]4[C@@]5(C)CC[C@H](OC(C)=O)C(C)(C)[C@@H]5CC[C@]43C)[C@@H]12 | 4.90 | 4.80 | 4.77 | 4.83 | 4.80 | 5.06 | 4.91 | 4.52 | 4.77 | 5.07 | 4.79 | 4.89 | 5.05 | 4.83 | 4.78 |  |  |  |  | 
11 | C=C(C)[C@@H]1CC[C@]2(C(=O)CC(=O)OCC)CC[C@]3(C)[C@H](CC[C@@H]4[C@@]5(C)CC[C@H](OC(C)=O)C(C)(C)[C@@H]5CC[C@]43C)[C@@H]12 | 5.17 | 5.66 | 5.66 | 5.52 | 5.66 | 5.74 | 5.52 | 4.92 | 5.64 | 5.62 | 5.41 | 5.66 | 5.59 | 5.64 | 5.60 |  |  |  |  | 
